In the library only some 8.7% were active in any assay of this set; here they are far more common.
Cav32 inh: blocks human Cav3.2 T-type calcium channel | O95180 | B-score at 10 µM | hit rate 4% among 100,000 | Cav3.2-expressing cells, Fluo-4 calcium fluorescence FDSS; stronger effect = lower value;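 active = single-dose well whose peak fluorescence ratio is a statistical outlier from its plate by either plate-standardised score or position-corrected B-score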
Target sequence (O95180 whole entry, looked up): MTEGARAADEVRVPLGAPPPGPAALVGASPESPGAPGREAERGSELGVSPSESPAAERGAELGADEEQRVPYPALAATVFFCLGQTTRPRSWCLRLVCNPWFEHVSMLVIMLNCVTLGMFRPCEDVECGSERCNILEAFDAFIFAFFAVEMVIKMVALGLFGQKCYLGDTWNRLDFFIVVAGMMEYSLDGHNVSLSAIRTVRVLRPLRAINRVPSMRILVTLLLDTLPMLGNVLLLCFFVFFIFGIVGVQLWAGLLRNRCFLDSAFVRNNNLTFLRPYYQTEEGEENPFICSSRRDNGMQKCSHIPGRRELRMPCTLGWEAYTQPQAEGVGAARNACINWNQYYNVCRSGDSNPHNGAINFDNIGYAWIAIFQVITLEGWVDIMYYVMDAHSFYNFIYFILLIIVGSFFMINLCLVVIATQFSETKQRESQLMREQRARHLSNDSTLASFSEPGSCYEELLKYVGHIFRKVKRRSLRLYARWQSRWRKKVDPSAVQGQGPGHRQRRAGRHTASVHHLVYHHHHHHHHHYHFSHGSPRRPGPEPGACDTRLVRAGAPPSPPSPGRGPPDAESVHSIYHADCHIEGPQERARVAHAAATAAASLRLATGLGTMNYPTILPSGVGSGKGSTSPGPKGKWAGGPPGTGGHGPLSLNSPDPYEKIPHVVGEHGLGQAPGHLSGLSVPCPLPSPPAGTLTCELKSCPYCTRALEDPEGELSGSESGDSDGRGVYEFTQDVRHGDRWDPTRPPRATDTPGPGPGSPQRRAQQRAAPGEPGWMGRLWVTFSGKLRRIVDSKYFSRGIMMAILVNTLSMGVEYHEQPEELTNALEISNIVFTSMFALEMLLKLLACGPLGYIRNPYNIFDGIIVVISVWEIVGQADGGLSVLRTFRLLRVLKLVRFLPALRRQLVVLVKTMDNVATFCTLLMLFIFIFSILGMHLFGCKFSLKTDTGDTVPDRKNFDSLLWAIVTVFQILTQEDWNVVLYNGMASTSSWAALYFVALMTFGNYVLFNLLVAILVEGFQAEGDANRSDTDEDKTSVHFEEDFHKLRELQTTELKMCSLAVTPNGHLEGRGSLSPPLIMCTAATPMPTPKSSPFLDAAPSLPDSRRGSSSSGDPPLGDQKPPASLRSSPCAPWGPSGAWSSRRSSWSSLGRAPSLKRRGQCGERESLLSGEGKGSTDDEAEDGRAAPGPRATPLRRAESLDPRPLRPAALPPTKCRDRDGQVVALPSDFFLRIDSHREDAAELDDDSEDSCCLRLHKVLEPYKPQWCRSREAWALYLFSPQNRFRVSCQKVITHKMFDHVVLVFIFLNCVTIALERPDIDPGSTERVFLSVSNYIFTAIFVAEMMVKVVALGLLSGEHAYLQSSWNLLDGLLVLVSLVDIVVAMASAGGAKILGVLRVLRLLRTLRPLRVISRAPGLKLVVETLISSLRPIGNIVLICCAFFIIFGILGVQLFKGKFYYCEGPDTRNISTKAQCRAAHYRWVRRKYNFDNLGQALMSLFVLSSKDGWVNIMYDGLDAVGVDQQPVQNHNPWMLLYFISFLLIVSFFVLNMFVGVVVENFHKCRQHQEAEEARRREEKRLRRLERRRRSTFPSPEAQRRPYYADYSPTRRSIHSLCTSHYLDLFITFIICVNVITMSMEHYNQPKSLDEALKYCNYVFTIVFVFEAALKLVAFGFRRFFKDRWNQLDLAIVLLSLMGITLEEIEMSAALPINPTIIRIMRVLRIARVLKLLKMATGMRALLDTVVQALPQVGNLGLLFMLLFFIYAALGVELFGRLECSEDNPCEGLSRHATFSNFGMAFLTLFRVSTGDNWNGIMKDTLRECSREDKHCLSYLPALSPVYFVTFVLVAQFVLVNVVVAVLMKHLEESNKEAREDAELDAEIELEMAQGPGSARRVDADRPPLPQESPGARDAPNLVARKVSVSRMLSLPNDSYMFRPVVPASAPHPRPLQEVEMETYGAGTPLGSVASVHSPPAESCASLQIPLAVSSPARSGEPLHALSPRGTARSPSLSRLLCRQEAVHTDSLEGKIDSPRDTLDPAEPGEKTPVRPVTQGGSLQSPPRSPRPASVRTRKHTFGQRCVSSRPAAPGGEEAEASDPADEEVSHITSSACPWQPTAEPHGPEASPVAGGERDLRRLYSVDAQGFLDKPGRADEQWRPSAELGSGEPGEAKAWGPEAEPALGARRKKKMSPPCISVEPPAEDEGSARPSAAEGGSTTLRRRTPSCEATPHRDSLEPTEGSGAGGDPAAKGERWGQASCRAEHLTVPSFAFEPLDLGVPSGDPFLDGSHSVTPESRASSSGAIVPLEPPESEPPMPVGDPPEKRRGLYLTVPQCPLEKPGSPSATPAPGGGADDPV
PTK2B oligo ant: Pyk2 (human) oligomerization antagonism; Q14289; Q293 cells, Pyk2 FERM NanoBiT luminescence; stronger effect = lower value; z-score (the deposit names both 25 µM and 10 µM); hit rate 0.83% among 99,000;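 active = Z-score of -3 or lower, scaled per plate to the spread of control and sample wells; inactive = z-score above -3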;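 note: negative z-score means lost luminescence so less FERM oligomerization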
PostGolgi ctrl: growth of the yeast control strain, post-Golgi counter-screen. efflux-deficient yeast background strain, growth absorbance A615, 16 h. inhibition, % at 10 µM. hit rate 5% among 98,000
PostGolgi yeast: growth inhibition of a yeast mutant, post-Golgi transport screen; hit rate 0.9% among 98,000; post-Golgi transport phenotypic cell assay; inhibition, % at 10 µM;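 note: yeast cells grown in 1536-well plates; yeast grown about 18 h at 30C before absorbance read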
tolC growth inh: blocks growth of E. coli BW25113 tolC mutant | OD615 | growth inhibition, % at 10 µM (by protocol) | hit rate 2.2% among 65,000;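 active = growth inhibition at or above a cutoff equal to the mean over every tested compound plus 3 SD, cut at about 60% in these data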;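 note: growth measured after 20 h incubation at 37 °C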
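Test system: tolC-deleted E. coli BW25113; medium: LB with kanamycin 50 µg/mL; compound: single-point testing at 10 µM; incubation: 20 h compound exposure of bacteria at 37 °C; signal: OD at 615 nm; evaluation: growth inhibition in percent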
E coli WT exp: blocks growth of wild type E. coli BW25113; OD600 absorbance; growth inhibition, % at 100 µM; hit rate 0.15% among 98,000; AID 710;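 active = growth inhibition above about 50% at one test dose, limit read from the data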;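 note: growth measured after 20 h incubation at 37 °C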
Starred values were filed as active, the others as inactive. Cut-off read from the data, not from the text of the source, unless noted: active = inhibition above about 30%; inactive = the rest.

How did CCC(C)OC(=O)c1c(N)n(Cc2cccs2)c2nc3ccccc3nc12 (configuration not stated) do in these assays?
Cav32 inh: -1.42; PTK2B oligo ant: -1.6; PostGolgi ctrl: 50.1*; PostGolgi yeast: 15.7; E coli WT exp: -16.0

Results for Nc1c(C(=O)NCCN2CCOCC2)c2nc3ccccc3nc2n1Cc1ccco1 ?
Cav32 inh: -1.74; PTK2B oligo ant: -0.4; PostGolgi ctrl: 11.8; PostGolgi yeast: -9.5; tolC growth inh: 12.4; E coli WT exp: 11.0

Results for CCOC(=O)CCN=Cc1c(O)n(-c2ccc(Br)cc2)c(=O)[nH]c1=O ?
Cav32 inh: 0.781; PTK2B oligo ant: 0.99; PostGolgi ctrl: 19.1; PostGolgi yeast: 0.8; tolC growth inh: -4.0; E coli WT exp: 4.0

Results for Cc1ccc2c(c1)CC1(CN2C)C(=O)NC(=O)N(c2ccccc2C)C1=O (configuration not stated) ?
Cav32 inh: -1.43; PTK2B oligo ant: 0.13; PostGolgi ctrl: 3.2; PostGolgi yeast: -4.1; tolC growth inh: -19.0; E coli WT exp: 2.0

What do the screens show for `COC(=O)c1c(C)n(Cc2ccc3c(c2)OCO3)c2ccc(O)cc12`?
Cav32 inh: -1.21; PTK2B oligo ant: -4*; PostGolgi ctrl: 17.2; PostGolgi yeast: -0.2; tolC growth inh: 27.7; E coli WT exp: 1.0

What do the screens show for `CO[C@H]1[C@@H](OC)CC(OC2OC(CO)C(O)C(O)C2O)/C(=C\C#N)[C@@H]1O` (some centres not stated)?
Cav32 inh: 0.0959

How did COC(=O)C1=C(c2cc3ccccc3o2)C[C@@H]2CC[C@H]1N2C(=O)N1CCC(C)CC1 do in these assays?
Cav32 inh: -1.93

How did O=c1cc(C(F)(F)F)c2cc3c4c(c2o1)CCCN4CCC3 do in these assays?
Cav32 inh: -7.83*; PTK2B oligo ant: -0.5; PostGolgi ctrl: 29.4; PostGolgi yeast: 4.4; E coli WT exp: -8.0

How did N#Cc1ccccc1Cn1cc(C(=O)C2CC2)c2ccccc21 do in these assays?
Cav32 inh: -0.152; PTK2B oligo ant: -0.53; PostGolgi ctrl: 4.9; PostGolgi yeast: -7.5; tolC growth inh: 16.8; E coli WT exp: -9.0

Results for COc1ccc(-n2c(O)c(C(C)=NC3CC3)c(=O)[nH]c2=O)cc1 ?
Cav32 inh: -0.133; PTK2B oligo ant: -0.29; PostGolgi ctrl: 4.7; PostGolgi yeast: -1.4; tolC growth inh: -9.1; E coli WT exp: -6.0

Results for O=C1NC(=O)C2(Cc3ccccc3N3CCCC32)C(=O)N1c1cccc(Cl)c1 (configuration not stated) ?
Cav32 inh: -3.03; PTK2B oligo ant: -1.46; PostGolgi ctrl: 7.5; PostGolgi yeast: 3.1; tolC growth inh: 0.1; E coli WT exp: -21.0

How did O=C(Cn1ncc2c3ccccc3n(Cc3ccccc3F)c2c1=O)N1CCC2(CC1)OCCO2 do in these assays?
Cav32 inh: -8.58*; PTK2B oligo ant: -0.78; PostGolgi ctrl: 9.8; PostGolgi yeast: 54.6*; tolC growth inh: 13.7; E coli WT exp: -6.0

How did CCN(CCNc1ccc([N+](=O)[O-])c2cccnc12)S(=O)(=O)c1ccc(Cl)cc1 do in these assays?
Cav32 inh: -4.35; PTK2B oligo ant: -1.76; PostGolgi ctrl: 34.8*; PostGolgi yeast: 16.2; E coli WT exp: -20.0

How did CCC(=O)N1N=C2C3CCN(CC3)C2C1c1ccc(C)cc1 (configuration not stated) do in these assays?
Cav32 inh: 0.289

Results for N#Cc1ccccc1Cn1cc(C(=O)c2ccco2)c2ccccc21 ?
Cav32 inh: -6.07*; PTK2B oligo ant: -1.02; PostGolgi ctrl: 11.8; PostGolgi yeast: -5.3; tolC growth inh: 8.8; E coli WT exp: -4.0

What do the screens show for `CC(C)COc1ccc(C2(C#N)CC[N+](C)(C)CC2)cc1`?
Cav32 inh: -0.528; PTK2B oligo ant: -0.7; PostGolgi ctrl: -1.3; PostGolgi yeast: -4.3; E coli WT exp: 5.0

What do the screens show for `CCC(C)(C)n1nnnc1CN1CCC(n2c(C)nc3cc(C(F)(F)F)ccc32)CC1`?
Cav32 inh: 4.03*; PTK2B oligo ant: 1.93

What do the screens show for `O=C(c1ccco1)c1cn(Cc2ccccc2Cl)c2ccccc12`?
Cav32 inh: -6.05*; PTK2B oligo ant: -0.39; PostGolgi ctrl: 16.9; PostGolgi yeast: -0.3; E coli WT exp: -9.0

Results for CN(C)C1(c2nnnn2CCOC(=O)Nc2ccc(Cl)cc2)CCCCC1 ?
Cav32 inh: -2.96*; PTK2B oligo ant: 0.41; PostGolgi ctrl: 11.5; PostGolgi yeast: 2.5; tolC growth inh: 100.0*; E coli WT exp: -5.0

Results for CCN(CC)c1ccc(N=Cc2c(O)n(CCC3=CCCCC3)c(=O)[nH]c2=O)cc1 ?
Cav32 inh: -5.58*; PTK2B oligo ant: -1.75; PostGolgi ctrl: 7.0; PostGolgi yeast: -0.6; tolC growth inh: -10.4; E coli WT exp: -11.0

How did O=C1NC(=S)NC(=O)C12C(c1ccc(F)cc1)NC(=S)NC2c1ccc(F)cc1 (configuration not stated) do in these assays?
Cav32 inh: -0.227; PTK2B oligo ant: 1.47; PostGolgi ctrl: 21.2; PostGolgi yeast: -1.7; E coli WT exp: 9.0

How did CC1SC2(CN3CCC2CC3)NC1=O (configuration not stated) do in these assays?
Cav32 inh: 1.06; PTK2B oligo ant: 0.19; PostGolgi ctrl: 0.6; PostGolgi yeast: -6.0; tolC growth inh: 5.0; E coli WT exp: 0.0

What do the screens show for `CCOc1ccc(-n2c(O)c(C=NCCN(CC)CC)c(=O)[nH]c2=O)cc1`?
Cav32 inh: 0.391; PTK2B oligo ant: -0.19; PostGolgi ctrl: 36.3*; PostGolgi yeast: -1.0; tolC growth inh: -13.8; E coli WT exp: 0.0

What do the screens show for `C/C=C(\C)C(=O)OC1C(C)=C2C(C1OC(=O)CCCCC)C(C)(OC(C)=O)CC(OC(=O)CCC)C1(O)C2OC(=O)C1(C)O` (configuration not stated)?
Cav32 inh: 4.29*

Results for CCN1CCN(c2ncnc3ccc(Br)cc23)CC1 ?
Cav32 inh: 1.03; PTK2B oligo ant: -0.64; PostGolgi ctrl: 32.2*; PostGolgi yeast: -4.0; tolC growth inh: -8.1; E coli WT exp: 9.0

What do the screens show for `CCn1c(=O)n(CC(=O)N2CCC3(CC2)OCCO3)c(=O)c2ccccc21`?
Cav32 inh: -1.01; PTK2B oligo ant: 0.03; PostGolgi ctrl: -2.0; PostGolgi yeast: 16.9; tolC growth inh: -22.5; E coli WT exp: -1.0

Results for CC#CP(=O)(OCC)C(O)(c1ccccc1)C(F)(F)F (configuration not stated) ?
Cav32 inh: -0.156; PTK2B oligo ant: 0.27; PostGolgi ctrl: 0.3; PostGolgi yeast: 5.6; tolC growth inh: -2.5; E coli WT exp: -3.0

Results for O=c1[nH]c(=O)n(-c2cccc3ccccc23)c(O)c1C=NCCCn1ccnc1 ?
Cav32 inh: -0.719; PTK2B oligo ant: -1.09; PostGolgi ctrl: -4.3; PostGolgi yeast: 1.0; tolC growth inh: 8.6; E coli WT exp: 0.0

What do the screens show for `Cc1cc2c(C(F)(F)F)cc(=O)oc2c2c1NCCC2`?
Cav32 inh: -8.32*; PTK2B oligo ant: 0.38; PostGolgi ctrl: 17.1; PostGolgi yeast: -8.5; tolC growth inh: 15.2; E coli WT exp: -29.0

Results for N=C(N)c1c(O)n(C2CCCCC2)c(=O)n(C2CCCCC2)c1=O ?
Cav32 inh: 0.176; PTK2B oligo ant: -2.09; PostGolgi ctrl: 53.2*; PostGolgi yeast: 8.1; tolC growth inh: 98.7*; E coli WT exp: -4.0

Screening data deposited in PubChem by several laboratories.
